Neddylation inh: cullin neddylation inhibition | P61081+Q13564 | TR-FRET cullin neddylation, biochemical | calls only at 25 µM | 360,000 compounds, 0.58% hits | AID 651699; in the data active means inhibition above about 36%
SKN-1 block: C. elegans SKN-1 inhibition; C. elegans VP596 Pgst-4::GFP/RFP ratio, acrylamide-induced, 24 h; inhibition, % at 21.8 µM; 360,000 compounds, 0.49% hits;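 active means interference check ratio from 0.5 to 1.5 plus GFP to RFP signal ratio inhibition reaching or exceeding a fixed threshold, cut at about 30% in these data, passing the limit was not always enough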
MT1-MMP act inh: inhibitors of human MT1-MMP activation. P50281. HT1080 RFP-PRO-GFP cells, GFP/RFP ratio fluorescence, overnight; percent of plate control window, DMSO zero. GFP/RFP ratio change, % at 20 µM. 360,000 compounds, 0.061% hits. AID 651647;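 active means GFP/RFP ratio change of at least 30% with cell ATP level not reduced by more than half and red fluorescence within 50% of control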
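Assay system: HT1080 cells carrying an RFP-PRO-GFP reporter | Dosing: Single dose of 20 µM compound, 1% DMSO final | Incubation: Cells overnight before dosing, compound overnight, 37 °C, 5% CO2 | Evaluation: GFP/RFP fluorescence ratio | Control set: DMSO and RFP-L50D-GFP cell wells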
proKLK7 act: proKLK7 (human) activation, primary screen; P49862; activation, % at 7 µM; purified proKLK7, EDANS-DABCYL substrate fluorescence; 100% is mature enzyme control, 0% vehicle; 370,000 compounds, 0.9% hits;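 active means activation above the mean of all tested compounds plus 3 SD, computed per campaign excluding outliers beyond control limits, cut at about 13% in these data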
Target sequence (P49862 whole entry, looked up): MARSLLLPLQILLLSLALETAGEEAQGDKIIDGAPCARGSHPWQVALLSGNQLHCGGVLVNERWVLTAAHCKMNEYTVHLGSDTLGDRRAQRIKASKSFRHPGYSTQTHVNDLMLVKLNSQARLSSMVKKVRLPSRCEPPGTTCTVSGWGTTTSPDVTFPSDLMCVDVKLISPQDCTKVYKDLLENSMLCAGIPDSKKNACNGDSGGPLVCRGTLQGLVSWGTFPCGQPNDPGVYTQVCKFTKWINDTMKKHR
Tn7 DDE FP: disrupts Tn7 cyclic peptide binding to fibrin D-Dimer-E complex; 370,000 compounds, 0.13% hits; inhibition, % at 8.3 µM; FP displacement of FITC-Tn7 peptide from fibrin DD(E); 0% = median of compound wells per plate;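 active means inhibition above the mean of compounds falling within the control limits plus 3 SD of them, cut at about 14% in these data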;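 further: 0% = plate median of compound wells and 100% = 10 µM Aha-Tn7 peptide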
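Assay system: Human fibrin DD(E) protein | Medium: Tris buffer with calcium and detergent, pH 7.8 | Reagent: 0.1 µM fluorescent Tn7 | Compound dosing: Single point at 8.3 µM | Times: 10 min preincubation, 3 h with tracer, room temperature | Detection: Fluorescence polarization of the labelled Tn7 tracer | Controls: Aha-Tn7 high control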
Tn6 DDE FP: disrupts Tn6 cyclic peptide binding to fibrin D-Dimer-E complex. P02675. AID 720509. inhibition, % at 8.3 µM. 370,000 compounds, 0.21% hits. Fibrin DD(E) TRITC-Tn6 fluorescence polarization displacement;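 active means inhibition above a per-campaign cutoff: mean of compounds within control limits plus 3 SD, cut at about 15% in these data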;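 further: 0% = median of all compound wells on the plate and 100% = blocking peptide control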
Neddyl conf: cullin neddylation inhibition, confirmation. shares compounds with Neddylation inh. TR-FRET cullin neddylation biochemical assay. calls only at 25 µM. 1,800 compounds, 13% hits. AID 652217; in the data active means inhibition above about 40%;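 further: neddylation substrate is the cullin 1 ring ligase complex with SKP2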
Active calls of the source: *. Hits are enriched below; roughly 2.2% of the tested compounds scored in any of these assays.

For COc1cccc(/C=C2\CC(C)Cc3c2nc2ccccc2c3C(=O)O)c1OC (stereo unspecified) the results were Neddylation inh inactive, SKN-1 block 40*, MT1-MMP act inh 0, proKLK7 act 1, Tn7 DDE FP 4 and Tn6 DDE FP 0.
NC(=O)CSc1nnc2ccc(-c3ccc(F)cc3)nn12 was read as Neddylation inh active, SKN-1 block -11, MT1-MMP act inh 1, proKLK7 act 5, Tn7 DDE FP 8, Tn6 DDE FP 4 and Neddyl conf inactive.
Screening COc1cc2c(C#N)c(N3CCCCC3)nc(N)c2c(N)n1 returned Neddylation inh inactive, SKN-1 block 11, MT1-MMP act inh -12, proKLK7 act -3, Tn7 DDE FP -6 and Tn6 DDE FP 0.
Screening Cc1cc(C)c(O)c(CN(C)Cc2cc(Cl)cc(Cl)c2O)c1 returned Neddylation inh active, SKN-1 block 5, MT1-MMP act inh -4, proKLK7 act 0, Tn7 DDE FP -2, Tn6 DDE FP -9 and Neddyl conf inactive.
Cc1nc(C(=O)NCCCO)cc2c1[nH]c1ccccc12 was read as Neddylation inh active, SKN-1 block -1, MT1-MMP act inh 4, proKLK7 act 9, Tn7 DDE FP -5, Tn6 DDE FP 0 and Neddyl conf inactive.
Screening Cc1ccc(C(=O)N/C(=C\c2cccs2)c2nc3ccccc3[nH]2)cc1 returned Neddylation inh active, SKN-1 block 0, MT1-MMP act inh 5, proKLK7 act 2, Tn7 DDE FP 3 and Tn6 DDE FP 4.
CC1CCN(C(=O)COC(=O)c2ccc3ccccc3n2)CC1 was read as Neddylation inh inactive, SKN-1 block -7, MT1-MMP act inh 6, proKLK7 act 0, Tn7 DDE FP 7 and Tn6 DDE FP -1.
For O=c1cc(CCl)[nH]c2nc3ccccc3n12 the results were Neddylation inh active, SKN-1 block -1, MT1-MMP act inh -2, proKLK7 act -70, Tn7 DDE FP -2, Tn6 DDE FP -3 and Neddyl conf inactive.
For COc1ccc2cc3cc(C(=O)NCCCN4CCc5ccccc5C4)sc3nc2c1 the results were Neddylation inh active, SKN-1 block 5, MT1-MMP act inh 1, proKLK7 act -13, Tn7 DDE FP 5, Tn6 DDE FP -6 and Neddyl conf active.
`Cc1ccc2c(c1)c(C)cc[n+]2Cc1ccccc1` gave Neddylation inh inactive, SKN-1 block 0, MT1-MMP act inh -2, proKLK7 act 0, Tn7 DDE FP -1 and Tn6 DDE FP -3.
Screening COc1cc(SC)ccc1C(=O)Nc1ccc(Cl)cn1 returned Neddylation inh inactive, SKN-1 block 35*, MT1-MMP act inh -2, proKLK7 act -1, Tn7 DDE FP -2 and Tn6 DDE FP -2.
For Cc1ccc(Oc2ccc(S(=O)(=O)N3CCOCC3)cc2C(N)=O)c(-n2nc3ccccc3n2)c1 the results were Neddylation inh active, SKN-1 block 8, MT1-MMP act inh 6, proKLK7 act 1, Tn7 DDE FP 2 and Tn6 DDE FP 3.
`COc1ccc(N2C(=O)c3ccccc3NC2c2cccnc2)cc1` (stereo unspecified) gave Neddylation inh inactive, SKN-1 block 4, MT1-MMP act inh 0, proKLK7 act 0, Tn7 DDE FP -10 and Tn6 DDE FP -12.
COc1ccccc1C(=O)NC(=S)Nc1cc(C(=O)O)ccc1C was read as Neddylation inh inactive, SKN-1 block 7, MT1-MMP act inh -1, proKLK7 act 0, Tn7 DDE FP 2 and Tn6 DDE FP 0.
`N#Cc1ccccc1OCC(=O)N1N=C(c2cccs2)CC1c1ccco1` (stereo unspecified) gave Neddylation inh active, SKN-1 block 3, MT1-MMP act inh 2, proKLK7 act 0, Tn7 DDE FP 2, Tn6 DDE FP 6 and Neddyl conf inactive.
Screening CSc1nc(C(=O)N2CCCC(N3CCN(c4ccccc4C)CC3)C2)cs1 (stereo unspecified) returned Neddylation inh inactive, SKN-1 block 11, MT1-MMP act inh 1, proKLK7 act 0, Tn7 DDE FP -2 and Tn6 DDE FP 2.
For Cc1cccc(OCC(=O)NC(=S)Nc2ccccc2N2CCOCC2)c1C the results were Neddylation inh inactive, SKN-1 block 15, MT1-MMP act inh -2, proKLK7 act -1, Tn7 DDE FP 5 and Tn6 DDE FP 7.
`CCOc1ccc2[nH]c(=O)c(CN(Cc3cccs3)C(CC)c3nnnn3C(C)(C)CC)cc2c1` (stereo unspecified) gave Neddylation inh active, SKN-1 block -9, MT1-MMP act inh -4, proKLK7 act 0, Tn7 DDE FP -6, Tn6 DDE FP -5 and Neddyl conf inactive.
For COc1cccc(C2CC(C(F)(F)F)n3nc(C(=O)NCc4cccnc4)cc3N2)c1 (stereo unspecified) the results were Neddylation inh inactive, SKN-1 block 5, MT1-MMP act inh -1, proKLK7 act 1, Tn7 DDE FP -8 and Tn6 DDE FP -4.
`c1ccc(-c2oc3ncnc(NCCCN4CCOCC4)c3c2-c2ccccc2)cc1` gave Neddylation inh active, SKN-1 block 13, MT1-MMP act inh -8, proKLK7 act -1, Tn7 DDE FP -7, Tn6 DDE FP -1 and Neddyl conf active.
`Cc1cc(NS(=O)(=O)c2ccc(NC(=O)c3cc(-c4cccnc4)nc4ccc(Cl)cc34)cc2)no1` gave Neddylation inh inactive, SKN-1 block 37*, MT1-MMP act inh 8, proKLK7 act 0, Tn7 DDE FP -2 and Tn6 DDE FP -3.
Screening O=C1CS/C(=N\N=C\c2ccco2)N1c1ccccc1 returned Neddylation inh active, SKN-1 block -9, MT1-MMP act inh -1, proKLK7 act -1, Tn7 DDE FP -6, Tn6 DDE FP 12 and Neddyl conf inactive.
For CCOC(=O)C1CCN(C(=O)COc2ccc3c(C)cc(=O)oc3c2)CC1 the results were Neddylation inh active, SKN-1 block -12, MT1-MMP act inh 1, proKLK7 act -2, Tn7 DDE FP 3, Tn6 DDE FP -8 and Neddyl conf inactive.
CCCC(=O)N/C(N)=N/c1nc2ccccc2o1 was read as Neddylation inh inactive, SKN-1 block 25, MT1-MMP act inh 2, proKLK7 act 0, Tn7 DDE FP 2 and Tn6 DDE FP 3.
O=C(NC1CCCC1)c1cc2nc(-c3ccco3)cc(C(F)(F)F)n2n1 was read as Neddylation inh active, SKN-1 block 12, MT1-MMP act inh 1, proKLK7 act 5, Tn7 DDE FP -4, Tn6 DDE FP -4 and Neddyl conf inactive.
